Measured values: ChEMBL document CHEMBL4813967, “Tackling resistance in chronic myeloid leukemia: Novel cell death modulators with improved efficacy” (Eur J Med Chem, 2021)
The source made the active and inactive calls. The rule behind the calls is not given here.

Assays:
K562 [1] = assay: Induction of cell sensitization to imatinib in imatinib-resistant human K562 cells assessed as cell death at 10 uM incubated for 72 hrs in presence of 1 uM imatinib by PI staining based flow cytometry (reference value: 19%); type: functional
K562 [2] = assay: Induction of cell sensitization to imatinib in imatinib-resistant human K562 cells assessed as cell death at 5 uM incubated for 72 hrs in presence of 1 uM imatinib by PI staining based flow cytometry (reference value: 19%); type: functional
K562 [3] = assay: Induction of cell sensitization to imatinib in imatinib-resistant human K562 cells assessed as cell death at 1.75 uM incubated for 72 hrs in presence of 1 uM imatinib by PI staining based flow cytometry (reference value: 19%); type: functional
[4] = target: T1, Peroxisome proliferator-activated receptor gamma (Homo sapiens, UniProt P37231); assay: Agonist activity at Gal4-fused human PPARgamma transfected in African green monkey COS7 cells co-transfected with pGal5-TK-pGL3 and pRenilla-CMV assessed as receptor transactivation at 10 uM incubated for 39 hrs by dual luciferase reporter gene assay relative to piaglitazone; type: cell-based; settings: COS-7, human, read-out: max activation
T1 sequence (P37231 whole entry): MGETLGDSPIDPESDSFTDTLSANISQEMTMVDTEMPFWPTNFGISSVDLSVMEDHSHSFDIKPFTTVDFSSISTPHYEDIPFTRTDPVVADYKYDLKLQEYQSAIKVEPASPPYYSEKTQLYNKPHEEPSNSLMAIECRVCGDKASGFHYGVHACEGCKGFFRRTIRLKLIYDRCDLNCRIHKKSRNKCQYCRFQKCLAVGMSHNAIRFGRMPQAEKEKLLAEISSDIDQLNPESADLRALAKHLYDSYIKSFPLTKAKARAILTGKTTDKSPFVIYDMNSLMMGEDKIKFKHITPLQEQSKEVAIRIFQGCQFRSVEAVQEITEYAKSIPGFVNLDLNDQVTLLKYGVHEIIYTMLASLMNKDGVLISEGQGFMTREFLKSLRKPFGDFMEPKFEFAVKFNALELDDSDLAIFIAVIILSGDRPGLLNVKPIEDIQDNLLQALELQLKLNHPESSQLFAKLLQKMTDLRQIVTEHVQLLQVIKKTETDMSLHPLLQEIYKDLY
Summary of the method: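 COS-7 cells (10^4/well, triplicates) grown 24 h, then transiently transfected with pGal5-TK-pGL3 (90 ng), pGal4-hPPARγDEF (9 ng) and pRenilla-CMV (3 ng). Compound added 7 h later, incubation 39 h. Cells lysed by freezing at -80 °C overnight plus lysis buffer. Firefly luciferase normalised to Renilla. Activity at 10 µM expressed relative to pioglitazone at 10 µM (100%). Mean ± SD of ≥3 experiments.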

[5] = Cytotoxicity against human HS5 cells assessed as cell death at 5 uM incubated for 72 hrs by PI staining based flow cytometry; settings: hs5, 72 h
Summary of the method: (§1)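 HS-5 stromal cells in DMEM with 10% FCS, 5% CO2, 37 °C. Seeded 0.5×10^5/well, given compound (5 µM) alone or with imatinib, and incubated 72 h. Cells stained with PI/Triton X-100 for 2 h at 4 °C. Dead cells counted by flow cytometry as sub-G1 nuclei. DMSO vehicle control included.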

COS-7 [6] = assay: Cytotoxicity against African green monkey COS7 cells assessed as cell viability at 10 uM incubated for 72 hrs by MTT assay; type: cell-based; settings: chlorocebus aethiops, cos-7, 72 h
Summary of the method: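 COS-7 cells in DMEM with 10% FCS and L-glutamine, no antibiotics or phenol red. Seeded 2×10^3/well in triplicate, grown 24 h, then compound added at 10 µM final and incubated 72 h. Modified MTT (tetrazolium) metabolic-activity readout by absorbance. DMSO control set to 100%; DMSO ≤0.1%. Mean + SD of ≥3 experiments, triplicate determinations.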

[7] = Modulation of STAT5 expression in imatinib-resistant human K562 cells assessed as STAT5 level at 5 uM measured after 6 hrs by Jess Simple Western immunoassay (reference value: 100%); type: functional
Summary of the method: (§2)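 K562-resistant (doxorubicin-resistant KD225) cells treated 6 h with compound at 5 µM, alone or with 1 µM imatinib, against a DMSO control. Total protein extracts analysed by capillary Jess Simple Western. STAT5 antibody 10 µg/ml with 0.2 mg/ml lysate; pSTAT5 (Y694/699) antibody 20 µg/ml with 2 mg/ml lysate. GAPDH (0.4 µg/ml) as loading reference; HRP anti-rabbit secondary.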

K562 [8] = assay: Cytotoxicity against imatinib-resistant human K562 cells assessed as cell death at 5 uM incubated for 72 hrs by propidium iodide staining based flow cytometry; settings: k562, 72 h
Summary of the method: (§3)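 K562-resistant cells, a doxorubicin-resistant K562 subclone (KD225), grown in RPMI 1640 with 10% FCS. Seeded 2×10^5/well and exposed 72 h to compound alone or with 1 µM imatinib. PI/Triton X-100 staining 2 h at 4 °C; flow cytometry scoring sub-G1 nuclei as dead cells. DMSO vehicle (≤0.1%) controls. Mean ± SEM of ≥3 experiments.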

[9] = Cytotoxicity against human HS5 cells assessed as cell death at 5 uM incubated for 72 hrs in presence of imatinib by PI staining based flow cytometry; settings: hs5, 72 h; summary of the method: as §1
[10] = Modulation of STAT5 expression in imatinib-resistant human K562 cells assessed as STAT5 level at 5 uM measured after 6 hrs in presence of imatinib by Jess Simple Western immunoassay (reference value: 100%); type: functional
[11] = target: T2, Signal transducer and activator of transcription 5A (Homo sapiens) (UniProt P42229); assay: Inhibition of STAT5 phosphorylation at Y694/699 residue in imatinib-resistant human K562 cells assessed as phosphorylated STAT5 level at 5 uM incubated for 6 hrs by Jess Simple Western immunoassay (reference value: 100%); type: cell-based; parameters: scale not given: the % may be the effect or the level left; summary of the method: as §2
T2 sequence (whole entry): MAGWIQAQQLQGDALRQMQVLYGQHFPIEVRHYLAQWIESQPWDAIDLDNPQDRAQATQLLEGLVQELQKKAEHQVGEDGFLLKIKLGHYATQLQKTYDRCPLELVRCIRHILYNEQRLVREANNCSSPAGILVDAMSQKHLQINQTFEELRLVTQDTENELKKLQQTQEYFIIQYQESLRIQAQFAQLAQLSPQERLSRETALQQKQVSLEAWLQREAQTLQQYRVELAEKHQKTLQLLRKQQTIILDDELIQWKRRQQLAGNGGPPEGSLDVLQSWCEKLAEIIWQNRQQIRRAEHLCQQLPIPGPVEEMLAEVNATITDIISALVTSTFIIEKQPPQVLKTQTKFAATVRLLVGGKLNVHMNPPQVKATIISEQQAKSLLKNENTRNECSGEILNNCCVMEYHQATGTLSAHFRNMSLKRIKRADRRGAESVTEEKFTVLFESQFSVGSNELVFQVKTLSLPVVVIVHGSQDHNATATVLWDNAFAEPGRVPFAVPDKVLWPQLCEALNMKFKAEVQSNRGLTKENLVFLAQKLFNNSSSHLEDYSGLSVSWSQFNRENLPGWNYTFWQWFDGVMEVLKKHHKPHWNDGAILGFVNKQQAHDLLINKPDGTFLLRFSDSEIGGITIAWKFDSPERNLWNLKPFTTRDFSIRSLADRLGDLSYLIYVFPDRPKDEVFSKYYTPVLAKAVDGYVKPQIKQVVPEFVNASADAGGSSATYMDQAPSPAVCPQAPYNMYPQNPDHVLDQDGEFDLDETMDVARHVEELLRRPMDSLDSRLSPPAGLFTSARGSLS

[12] = target: T2, Signal transducer and activator of transcription 5A (Homo sapiens); assay: Inhibition of STAT5 phosphorylation at Y694/699 residue in imatinib-resistant human K562 cells assessed as phosphorylated STAT5 level at 5 uM incubated for 6 hrs in presence of imatinib by Jess Simple Western immunoassay (reference value: 100%); type: cell-based; parameters: scale not given: the % may be the effect or the level left
COS-7 [13] = assay: Cytotoxicity against African green monkey COS7 cells assessed as cell viability at 10 uM incubated for 72 hrs by MTT assay; settings: chlorocebus aethiops, cos-7, 72 h
K562 [14] = assay: Induction of cell sensitization to imatinib in imatinib-resistant human K562 cells assessed as cell death at >10 uM incubated for 72 hrs in presence of 1 uM imatinib by PI staining based flow cytometry; type: functional; settings: dose microM >10, time 72.0 hrs; summary of the method: as §3

SMILES | Activity (K562 [1]) | Activity (K562 [2]) | Activity (K562 [3]) | Emax at 10 µM [4] | Activity [5] | Activity (COS-7 [6]) | Activity [7] | Activity (K562 [8]) | Activity [9] | Activity [10] | Activity [11] | Activity [12] | Activity (COS-7 [13]) | Activity (K562 [14])
CCCc1nc2c(C)cc(-c3nc4ccccc4n3C)cc2n1Cc1ccc(-c2ccccc2C(N)=O)cc1 | 89% | 76% | 41% | – | – | – | – | – | – | – | – | – | – | –
CCCc1nc2c(C)cc(-c3nc4ccccc4n3C)cc2n1Cc1ccc(-c2ccccc2C(=O)O)cc1 [TELMISARTAN] | 63% | 57% | 21% | 59.8% | – | – | – | – | – | – | – | – | – | –
CCCc1nc2c(Cl)cccc2n1Cc1ccc(-c2ccccc2C#N)cc1 | >85% | 50% | – | 68.4% | Non-Toxic | Non-Toxic | 107% | <= 20% | Non-Toxic | 109% | 81% | 12% | Non-Toxic | –
CCc1ccc(CCOc2ccc(CC3SC(=O)NC3=O)cc2)nc1 (configuration not stated) | – | – | – | – | – | – | – | – | – | – | – | – | – | inactive
CCCc1nc2c(F)cccc2n1Cc1ccc(-c2ccccc2C#N)cc1 | >85% | 50% | – | 76% | Non-Toxic | Non-Toxic | 105% | <= 20% | Non-Toxic | 96% | 89% | 1% | Non-Toxic | –
